ChEMBL document CHEMBL3616436, “Synthesis, cytotoxicity and antimicrobial activity of thiourea derivatives incorporating 3-(trifluoromethyl)phenyl moiety” (Eur J Med Chem, 2015)
Converted amounts (≈) assume the structure as drawn.

How the values were obtained:
Enterococcus hirae = test: Antimicrobial activity against Enterococcus hirae ATCC 10541 at 400 ug after 18 hrs by disc-diffusion method; type: functional; details: ATCC 10541, 18 h, read-out: IZ
Method in brief: (§1)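 Disc diffusion on Mueller-Hinton II agar per CLSI; 9 mm paper discs loaded with 400 µg compound from DMSO solution, dried, placed on agar; growth inhibition zone diameter read after 18 h at 35°C.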

Proteus vulgaris = test: Antimicrobial activity against Proteus vulgaris NCTC 4635 at 400 ug after 18 hrs by disc-diffusion method; type: functional; details: NCTC 4635, 18 h, read-out: IZ; method in brief: as §1
Yellow fever virus = test: Antiviral activity against Yellow fever virus 17D infected in BHK cells assessed as protection against virus-induced cytopathogenicity after 3 to 4 days by MTT assay; type: functional, cell-based
Staphylococcus aureus [1] = test: Antimicrobial activity against Staphylococcus aureus ATCC 25923 at 400 ug after 18 hrs by disc-diffusion method; type: functional; details: ATCC 25923, 18 h, read-out: IZ; method in brief: as §1
[2] = test system: Staphylococcus epidermidis; test: Ratio of ciprofloxacin MIC to compound MIC for hospital methicillin-resistant Staphylococcus epidermidis 62/04 after 18 hrs by twofold serial microdilution method; type: functional
Method in brief: (§2)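 Ratio of MICs for ciprofloxacin and test agent, each from twofold serial broth microdilution in Mueller-Hinton broth following CLSI guidelines. DMSO stock was diluted in sterile water to 0.125–512 µg/mL, with a final inoculum of 10^5 CFU/mL.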

Staphylococcus aureus [3] = test: Ratio of ciprofloxacin MIC to compound MIC for hospital methicillin-resistant Staphylococcus aureus 522/11 after 18 hrs by twofold serial microdilution method; type: functional; method in brief: as §2
Staphylococcus aureus [4] = test: Antimicrobial activity against hospital methicillin-resistant Staphylococcus aureus 53/05 after 18 hrs by twofold serial microdilution method; type: functional; details: 53/05, 18 h
Method in brief: (§3)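 Twofold serial microdilution in Mueller-Hinton broth. Compound stock was made in DMSO and diluted in sterile water. Tested range was 0.125–512 µg/mL. Final inoculum was 10^5 CFU/mL. Plates were incubated 18 h at 35 °C. MIC is the lowest concentration preventing visible growth.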

Human alphaherpesvirus 1 = test: Antiviral activity against Human herpesvirus 1 KOS ATCC VR-1493 infected in African green monkey Vero 76 cells assessed as reduction of virus-plaque formation after 3 days by crystal violet staining; type: functional, organism-based; details: Human alphaherpesvirus 1, KOS ATCC VR1493, Vero, 72 h
Method in brief: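 Plaque reduction: Vero-76 at 2x10^5 cells/well grown to confluent monolayers, infected 2 h at 50–100 PFU/well; after removing unadsorbed virus, overlay of D-MEM, 1% inactivated FBS, 0.75% methylcellulose with or without serial compound dilutions; 3 days at 37°C, fixed and stained with crystal violet in 50% ethanol, plaques counted; EC50 by linear regression.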

[5] = test system: Staphylococcus epidermidis; test: Antimicrobial activity against Staphylococcus epidermidis ATCC 35984 at 400 ug after 18 hrs by disc-diffusion method; type: functional; details: ATCC 35984, 18 h, read-out: IZ; method in brief: as §1
[6] = test system: Mycobacterium tuberculosis; test: Antimycobacterial activity against Mycobacterium tuberculosis H37Rv ATCC 25618; type: functional
Method in brief: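 Classical test-tube successive-dilution method in Youmans' modification of Proskauer and Beck liquid medium with 10% bovine serum. Inoculum came from 14-day cultures. DMSO stock was 10 mg/mL, diluted geometrically in medium. Tubes were incubated at 37 °C. Concentrations tested were 3.1, 6.2, 12.5, 25, 50 and 100 µg/ml. MIC is the minimum concentration inhibiting growth relative to compound-free tubes.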

Enterococcus faecalis = test: Antimicrobial activity against Enterococcus faecalis ATCC 29212 at 400 ug after 18 hrs by disc-diffusion method; type: functional; details: ATCC 29212, 18 h, read-out: IZ; method in brief: as §1
Staphylococcus aureus [7] = test: Ratio of ciprofloxacin MIC to compound MIC for hospital methicillin-resistant Staphylococcus aureus 57/05 after 18 hrs by twofold serial microdilution method; type: functional; method in brief: as §2
Staphylococcus aureus [8] = test: Antimicrobial activity against Staphylococcus aureus ATCC 29213 at 400 ug after 18 hrs by disc-diffusion method; type: functional; details: ATCC 29213, 18 h, read-out: IZ; method in brief: as §1
Staphylococcus aureus [9] = test: Ratio of ciprofloxacin MIC to compound MIC for hospital methicillin-resistant Staphylococcus aureus 80/05 after 18 hrs by twofold serial microdilution method; type: functional; method in brief: as §2
[10] = test system: Human immunodeficiency virus 1; test: Antiviral activity against HIV1 3B infected in human MT4 cells assessed as protection against virus-induced cytopathogenicity by MTT assay; type: functional, organism-based; details: Human immunodeficiency virus 1, 3B
[11] = test system: Staphylococcus epidermidis; test: Ratio of ciprofloxacin MIC to compound MIC for hospital methicillin-resistant Staphylococcus epidermidis 31/04 after 18 hrs by twofold serial microdilution method; type: functional; method in brief: as §2
Staphylococcus aureus [12] = test: Antimicrobial activity against Staphylococcus aureus NCTC 4163 after 18 hrs by twofold serial microdilution method; type: functional; details: NCTC 4163, 18 h
Bacillus cereus = test: Antimicrobial activity against Bacillus cereus ATCC 11778 at 400 ug after 18 hrs by disc-diffusion method; type: functional; details: ATCC 11778, 18 h, read-out: IZ; method in brief: as §1
[13] = test system: Staphylococcus epidermidis; test: Ratio of ciprofloxacin MIC to compound MIC for hospital methicillin-resistant Staphylococcus epidermidis 76/04 after 18 hrs by twofold serial microdilution method; type: functional; method in brief: as §2
Staphylococcus aureus [14] = test: Antimicrobial activity against hospital methicillin-resistant Staphylococcus aureus 81/05 after 18 hrs by twofold serial microdilution method; type: functional; details: 81/05, 18 h; method in brief: as §3
Micrococcus luteus = test: Antimicrobial activity against Micrococcus luteus ATCC 10240 at 400 ug after 18 hrs by disc-diffusion method; type: functional; details: ATCC 10240, 18 h, read-out: IZ; method in brief: as §1
[15] = test system: Staphylococcus epidermidis; test: Ratio of ciprofloxacin MIC to compound MIC for hospital methicillin-resistant Staphylococcus epidermidis 63/04 after 18 hrs by twofold serial microdilution method; type: functional; method in brief: as §2
Poliovirus 1 = test: Antiviral activity against Poliovirus type 1 ATCC VR-1562 infected in African green monkey Vero 76 cells assessed as reduction of virus-plaque formation after 2 days by crystal violet staining; type: functional, organism-based; details: Enterovirus C, ATCC VR-1562, Vero, 48 h
Staphylococcus aureus [16] = test: Antimicrobial activity against Staphylococcus aureus ATCC 25923 after 18 hrs by twofold serial microdilution method; type: functional; details: ATCC 25923, 18 h
[17] = test system: Staphylococcus epidermidis; test: Ratio of ciprofloxacin MIC to compound MIC for hospital methicillin-resistant Staphylococcus epidermidis 23/04 after 18 hrs by twofold serial microdilution method; type: functional; method in brief: as §2
[18] = test system: Staphylococcus epidermidis; test: Antimicrobial activity against Staphylococcus epidermidis ATCC 12228 at 400 ug after 18 hrs by disc-diffusion method; type: functional; details: ATCC 12228, 18 h, read-out: IZ; method in brief: as §1
[19] = test system: Staphylococcus epidermidis; test: Antimicrobial activity against hospital methicillin-resistant Staphylococcus epidermidis 31/04 after 18 hrs by twofold serial microdilution method; type: functional; details: 31/04, 18 h; method in brief: as §3
Staphylococcus aureus [20] = test: Antimicrobial activity against hospital methicillin-resistant Staphylococcus aureus 573/11 after 18 hrs by twofold serial microdilution method; type: functional; details: 573/11, 18 h; method in brief: as §3
Staphylococcus aureus [21] = test: Antimicrobial activity against hospital methicillin-resistant Staphylococcus aureus 80/05 after 18 hrs by twofold serial microdilution method; type: functional; details: 80/05, 18 h; method in brief: as §3
Staphylococcus aureus [22] = test: Antimicrobial activity against hospital methicillin-resistant Staphylococcus aureus 79/05 after 18 hrs by twofold serial microdilution method; type: functional; details: 79/05, 18 h; method in brief: as §3
Vaccinia virus = test: Antiviral activity against Human Vaccinia virus ATCC VR-1549 infected in African green monkey Vero 76 cells assessed as reduction of virus-plaque formation after 3 days by crystal violet staining; type: functional, organism-based; details: Orthopoxvirus vaccinia, ATCC VR-1549, Vero, 72 h

SMILES	zone of inhibition at 400 µg/disc (Enterococcus hirae) [mm]	zone of inhibition at 400 µg/disc (Proteus vulgaris) [mm]	EC50 (Yellow fever virus) [µM]	zone of inhibition at 400 µg/disc (Staphylococcus aureus [1]) [mm]	Ratio [2]	Ratio (Staphylococcus aureus [3])	MIC (Staphylococcus aureus [4]) [µg/mL]	EC50 (Human alphaherpesvirus 1) [µM]	zone of inhibition at 400 µg/disc [5] [mm]	MIC [6] [µg/mL]	zone of inhibition at 400 µg/disc (Enterococcus faecalis) [mm]	Ratio (Staphylococcus aureus [7])	zone of inhibition at 400 µg/disc (Staphylococcus aureus [8]) [mm]	Ratio (Staphylococcus aureus [9])	EC50 [10] [µM]	Ratio [11]	MIC (Staphylococcus aureus [12]) [µg/mL]	zone of inhibition at 400 µg/disc (Bacillus cereus) [mm]	Ratio [13]	MIC (Staphylococcus aureus [14]) [µg/mL]	also measured
Fc1ccc(NC(=S)Nc2cccc(C(F)(F)F)c2)cc1Cl	34	14	> 10	27	128	128	1 (≈ 2.87 µM)	> 20	27	50 (≈ 143 µM)	20	128	30	128	> 8	128	1 (≈ 2.87 µM)	25	128	0.25 (≈ 0.717 µM)	zone of inhibition at 400 µg/disc (Micrococcus luteus): 30 mm; Ratio [15]: 128; EC50 (Poliovirus 1): > 20 µM; MIC (Staphylococcus aureus [16]): 1 µg/mL (≈ 2.87 µM); Ratio [17]: 128; zone of inhibition at 400 µg/disc [18]: 30 mm; MIC [19]: 1 µg/mL (≈ 2.87 µM); MIC (Staphylococcus aureus [20]): 0.5 µg/mL (≈ 1.43 µM); MIC (Staphylococcus aureus [21]): 0.25 µg/mL (≈ 0.717 µM); MIC (Staphylococcus aureus [22]): 1 µg/mL (≈ 2.87 µM); EC50 (Vaccinia virus): > 20 µM
FC(F)(F)c1cccc(NC(=S)Nc2cccc(Br)c2)c1	13	12	> 10	28	128	128	1 (≈ 2.67 µM)	> 14	27	100 (≈ 267 µM)	18	128	29	128	> 9.2	128	1 (≈ 2.67 µM)	24	128	1 (≈ 2.67 µM)	zone of inhibition at 400 µg/disc (Micrococcus luteus): 30 mm; Ratio [15]: 128; EC50 (Poliovirus 1): > 14 µM; MIC (Staphylococcus aureus [16]): 1 µg/mL (≈ 2.67 µM); Ratio [17]: 128; zone of inhibition at 400 µg/disc [18]: 29 mm; MIC [19]: 2 µg/mL (≈ 5.33 µM); MIC (Staphylococcus aureus [20]): 0.25 µg/mL (≈ 0.666 µM); MIC (Staphylococcus aureus [21]): 0.5 µg/mL (≈ 1.33 µM); MIC (Staphylococcus aureus [22]): 0.5 µg/mL (≈ 1.33 µM); EC50 (Vaccinia virus): > 14 µM
